Results on 18 molecules are retold here after ChEMBL document CHEMBL1148214, “In-vitro cytotoxic activities of the major bromophenols of the red alga Polysiphonia lanosa and some novel synthetic isomers” (J Nat Prod, 2004).

Activity calls are given as the source filed them. The calls are words filed in the database; no cut-off is given here.

The subject of one experiment is HCT-116. Put plainly: Cytotoxicity against human HCT116 cells after 96 hrs by MTT assay. The experiment is classed as functional, cell-based. The procedure, abridged: (§1)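 DLD-1 or HCT-116 cells in RPMI 1640 with 10% FCS, seeded at 1 × 10^4 cells mL-1 and incubated overnight at 37 °C, 5% CO2. Continuous 4-day drug exposure, drug in DMSO (max 0.1%), 8 wells per concentration. MTT 0.5 mg mL-1 for 4 h; formazan in DMSO read at 550 nm. IC50 taken as 50% growth inhibition versus control; 5FU positive control; triplicate.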
(In general: Formazan colour is commonly taken as a measure of viable cells.)

Experiment [1] concerns DLD-1. Put plainly: Cytotoxicity against human DLD1 cells after 96 hrs by MTT assay. Details: unit not given here. The experiment is classed as functional, cell-based. The method in brief: as §1
Experiment [2] relates to DLD-1. The experiment in a line: Cytotoxicity against human DLD1 cells after 1 hr by MTT assay. The experiment is classed as functional, cell-based. The method in brief: (§2)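 DLD-1 cells seeded at 1 × 10^4 cells mL-1 and incubated overnight at 37 °C, 5% CO2. Drug was in DMSO (max 0.1% final) diluted in medium, 8 wells per concentration. After 1, 3 or 24 h the drug was removed, cells washed twice and grown in fresh medium to 4 days total. MTT at 0.5 mg mL-1 for 4 h; formazan dissolved in DMSO, absorbance read at 550 nm. IC50 determined relative to control survival; triplicate experiments.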

Experiment [3] deals with DLD-1. Put plainly: Cell cycle arrest in human DLD1 cells assessed as accumulation at G2/M phase at 10 umol after 72 hrs by flow cytometry. The experiment is classed as functional. The method in brief:
(§3)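 DLD-1 cells seeded at 5 × 10^4 cells mL-1 and grown 24 h at 37 °C, then exposed to drug for 72 h. Harvested by trypsinisation, fixed in 70% EtOH, suspended in PBS pH 7.3, RNase-treated and stained with propidium iodide for 30 min at 37 °C. DNA content measured by flow cytometry on 10 000 cells; percentage of cells in each cycle phase calculated.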
On the technique in general: A flow cytometer gives signals particle by particle.

For experiment [4], the system named is DLD-1. The experiment in a line: Cell cycle arrest in human DLD1 cells assessed as accumulation at G0/G1 phase at 2.5 umol after 72 hrs by flow cytometry. The experiment is classed as functional. The procedure, abridged:
as §3

Experiment [5] has as its system DLD-1. The experiment in a line: Cell cycle arrest in human DLD1 cells assessed as accumulation at G2/M phase at 5 umol after 72 hrs by flow cytometry. The experiment is classed as functional. The method in brief:
as §3

Experiment [6] concerns DLD-1. Put plainly: Cytotoxicity against human DLD1 cells after 24 hrs by MTT assay. The experiment is classed as functional, cell-based. The method in brief: as §2
Experiment [7] has as its system DLD-1. The experiment in a line: Cytotoxicity against human DLD1 cells after 3 hrs by MTT assay. The experiment is classed as functional, cell-based. The method in brief: as §2
For experiment [8], the system named is DLD-1. Put plainly: Cell cycle arrest in human DLD1 cells assessed as accumulation at G0/G1 phase at 10 umol after 72 hrs by flow cytometry. The experiment is classed as functional. The procedure, abridged:
as §3

Experiment [9] deals with DLD-1. The experiment in a line: Cell cycle arrest in human DLD1 cells assessed as accumulation at G0/G1 phase at 5 umol after 72 hrs by flow cytometry. The experiment is classed as functional. The method in brief:
as §3

For experiment [10], the system named is DLD-1. The experiment in a line: Cytotoxicity against human DLD1 cells at 8 umol after 96 hrs by MTT assay. The experiment is classed as functional, cell-based. The procedure, abridged:
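DLD-1 cells exposed continuously for 4 days to drug at 8 µmol in DMSO-containing medium (max 0.1% DMSO). Survival measured by MTT at 0.5 mg mL-1 for 4 h, formazan read at 550 nm, and expressed as percentage of mean control absorbance.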

The test system of experiment [11] is DLD-1. Put plainly: Cell cycle arrest in human DLD1 cells assessed as accumulation at S phase at 10 umol after 72 hrs by flow cytometry. The experiment is classed as functional. The procedure, abridged: as §3
Experiment [12] concerns DLD-1. Put plainly: Cell cycle arrest in human DLD1 cells assessed as accumulation at S phase at 2.5 umol after 72 hrs by flow cytometry. The class given is functional. The method in brief: as §3
Experiment [13] relates to DLD-1. The experiment in a line: Cell cycle arrest in human DLD1 cells assessed as accumulation at S phase at 5 umol after 72 hrs by flow cytometry. The class given is functional. The method in brief: as §3
For experiment [14], the system named is DLD-1. Put plainly: Cell cycle arrest in human DLD1 cells assessed as accumulation at G2/M phase at 2.5 umol after 72 hrs by flow cytometry. The experiment is classed as functional. The procedure, abridged: as §3

For `CCOCc1cc(O)c(O)c(Br)c1Br` [ETHYL LANOSOL], the results for the IC50 with HCT-116 and in the experiment on DLD-1 [1] were 2.51 µmol and 13.5, respectively.

Take `O=Cc1cc(O)c(O)c(Br)c1Br`: the IC50 in the experiment on DLD-1 [1] is on record as 30.9.

In the experiment with DLD-1 [1], `O=Cc1cc(O)c(O)c(Br)c1` displayed an IC50 of 27.9.

With `COCc1cc(Br)c(O)c(O)c1Br`, the values for the IC50 in the experiment on HCT-116 and in the experiment on DLD-1 [1] were 3.48 µmol and 7.27, respectively.

In the case of `CCCOCc1cc(Br)c(O)c(O)c1Br`, the IC50 with DLD-1 [2] is 79.76 µmol; in the experiment on DLD-1 [6] it was 2.71 µmol; in the experiment on HCT-116, 0.8 µmol; with DLD-1 [7], 77.98 µmol; in the experiment on DLD-1 [1], 1.72. In addition, the Activity in the experiment with DLD-1 [3] was 9.95%; in the experiment on DLD-1 [4], 32.14%; with DLD-1 [5], 19.79%; in the experiment on DLD-1 [8] it was 56.4%; with DLD-1 [9] it was 19.65%; with DLD-1 [11] it was 33.65%. The figures for the Activity in the experiment with DLD-1 [12], with DLD-1 [13] and in the experiment on DLD-1 [14] were 42.21%, 60.56% and 25.65%, respectively. In the experiment on DLD-1 [10], the result was Active.

On to `CCOCc1cc(Br)c(O)c(O)c1Br`, for which the IC50 in the experiment with HCT-116 came out at 1.54 µmol; in the experiment on DLD-1 [1] it was 7.15.

On to `CCOCc1cc(O)c(O)c(Br)c1`, for which, in the experiment on DLD-1 [1], the IC50 came to 35.1.

As for `OCc1cc(Br)c(O)c(O)c1Br`, the IC50 in the experiment with HCT-116 was found to be 21.4 µmol; with DLD-1 [1] it was 15.

Molecule `CCCOCc1cc(O)c(O)c(Br)c1` returned an IC50 with DLD-1 [1] of 26.3.

For the molecule `O=c1[nH]cc(F)c(=O)[nH]1` [FLUOROURACIL], the IC50 in the experiment with HCT-116 worked out at 4.93 µmol.

As for `COCc1cc(O)c(O)c(Br)c1`, in the experiment with DLD-1 [1], the IC50 was 35.3.

For `OCc1cc(O)c(O)c(Br)c1`, the IC50 in the experiment on DLD-1 [1] was found to be 51.5.

As to `COc1cc(C=O)cc(Br)c1O`, the IC50 in the experiment with DLD-1 [1] is recorded as more than 200.

Take `O=Cc1cc(Br)c(O)c(O)c1Br`: the IC50 with DLD-1 [1] was found to be 31.

As for `Oc1c(O)c(Br)c(Br)c(Br)c1Br` [TETRABROMOCATECHOL], the IC50 came to 8.75 µmol in the experiment with HCT-116 and 6.43 in the experiment with DLD-1 [1].

`CCCOCc1cc(O)c(O)c(Br)c1Br`: the results for the IC50 in the experiment with HCT-116 and in the experiment with DLD-1 [1] were 1.32 µmol and 12.4, respectively.

`OCc1cc(O)c(O)c(Br)c1Br` [LANOSOL] came in with an IC50 with HCT-116 of 20.4 µmol.

In the experiment with HCT-116, `COCc1cc(O)c(O)c(Br)c1Br` registered an IC50 of 14.1 µmol.
